Experimental data as given in ChEMBL document CHEMBL4513216, “Probing the Open Global Health Chemical Diversity Library for Multistage-Active Starting Points for Next-Generation Antimalarials” (ACS Infect Dis, 2020).

Assay: Toxicity liver stage against HepG2, at 10uM
Assay type: cell-based
Set-up: test concentration 10 uM, cell line HepG2-A16-CD81EGFP
Settings: human, HepG2-A16-CD81EGFP cells; read-out: INHIBITION
Procedure, shortened: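 Uninfected HepG2-A16-CD81EGFP cells, 3 × 10^3 per well, 1536-well, plated on prespotted compound at 10 μM final, parasite-free screening media added to match infected plates; puromycin 10 μM positive, DMSO 0.5% negative; run in parallel with 48 h PbLuc assay at 37 °C, 5% CO2; viability by CellTiter-Glo luminescence, normalized to controls.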

Cc1noc(C)c1C(C)NC(=O)N1CCN(c2cccs2)CC1 (stereo unspecified)
cytotoxicity at 10 µM: 6.43%

Cc1n[nH]c(C(=O)NCc2ccnc(OCC(F)(F)F)c2)c1Br
cytotoxicity at 10 µM: 5.67%

CCc1nc(CN2CCCN(C(=O)c3c(C)noc3C)CC2)cs1
cytotoxicity at 10 µM: 1.74%

O=C([C@H]1C[C@H]2OCC[C@H]2N(CCc2ccccc2)C1)N1CCCCO1
cytotoxicity at 10 µM: 0.307%

Cc1ccc(N2CCCC(NCc3ccc(C)o3)C2)nn1 (stereo unspecified)
cytotoxicity at 10 µM: 0.0722%

Cc1nc(CN2CC[C@H]3[C@@H]2CCC(=O)N3c2cnn(C)c2)cs1
cytotoxicity at 10 µM: 11.3%

CS(=O)(=O)NCCNCc1ccc(Br)s1
cytotoxicity at 10 µM: -3.04%

Cn1nnnc1SCCNC(=O)c1cccc2ccnn12
cytotoxicity at 10 µM: -59.1%

CC(=O)c1c(C)cc(C)c(Cn2ccnc2S(C)(=O)=O)c1C
cytotoxicity at 10 µM: -0.657%

COc1c[nH]c(C(=O)Nc2nc(C)cs2)cc1=O
cytotoxicity at 10 µM: -44.4%

Cc1cc(F)ccc1S(=O)(=O)NCc1[nH]ncc1Br
cytotoxicity at 10 µM: 15.1%

CC(C)N1CCCC(Cc2nccnc2Cl)C1 (stereo unspecified)
cytotoxicity at 10 µM: -3.22%

CNC(=O)c1nc(CN2CCOC(Cc3ccc(F)cc3)C2)no1 (stereo unspecified)
cytotoxicity at 10 µM: -2.28%

OCCOc1ccc(NCc2cccnc2)cn1
cytotoxicity at 10 µM: 1.04%

CCc1ccc(S(=O)(=O)Nc2cn(C)cc(Br)c2=O)cc1
cytotoxicity at 10 µM: -10.8%

COCCOCC1(CNCc2cccc(OC)c2)C[C@@H](O)[C@@H](O)C1 (stereo partly specified)
cytotoxicity at 10 µM: 0.994%

Cc1noc(CNc2ccc(CC(=O)N3CCSCC3)cc2)n1
cytotoxicity at 10 µM: -2.29%

Cc1c(C(=O)NCCCS(C)(=O)=O)cccc1-c1ccccn1
cytotoxicity at 10 µM: 4.83%

Cc1cc(N2CCC3(CCC(=O)N(CCO)C3)CC2)nc(N(C)C)n1
cytotoxicity at 10 µM: -4.78%

O=C(Nc1c(N2CCCC2)cccc1N1CCCC1)c1ccccn1
cytotoxicity at 10 µM: -25.7%

CC(C)c1cc(NC(=O)CN2CCc3cncnc3C2)on1
cytotoxicity at 10 µM: -8.83%

NC(=O)NC(CC(=O)NCCc1cccc(F)c1)c1ccccc1 (stereo unspecified)
cytotoxicity at 10 µM: -0.862%

CC(C)C(=O)NCc1ccnc(Oc2ccc(F)cc2)c1
cytotoxicity at 10 µM: 6.06%

O=C(c1ccc[nH]1)N1CCc2c(cccc2S(=O)(=O)N2CCOCC2)C1
cytotoxicity at 10 µM: -15%

O=C(CC1CC1)N1CCC2(CC1)CN(c1ccsc1)C(=O)CO2
cytotoxicity at 10 µM: -73.1%

CN(Cc1nc(C(F)(F)F)cs1)C(=O)CCc1ccccn1
cytotoxicity at 10 µM: 23.5%

O=C(CSc1ccc(F)cc1)NS(=O)(=O)c1ccc2c(c1)OCCO2
cytotoxicity at 10 µM: -29.1%

Cc1noc(C)c1CN(C)C(=O)Cn1c(=O)n(C)c2ccccc21
cytotoxicity at 10 µM: -4.32%

CCCc1nc(N2CCC(C)CC2)c2c(n1)c(C)nn2CC
cytotoxicity at 10 µM: 1.64%

O=C(CCCNCc1ccccc1)N1CCCn2cncc2C1
cytotoxicity at 10 µM: -3.32%

CCC(=O)N1CCC(NC2CCCC2)C1 (stereo unspecified)
cytotoxicity at 10 µM: -4.26%

O=C(c1ccccc1C1CCNC1)N1CCC(N2CCC(O)CC2)CC1 (stereo unspecified)
cytotoxicity at 10 µM: -8.3%

CCc1cc(-c2cc[nH]n2)nc(N2CCCC2)n1
cytotoxicity at 10 µM: 0.255%

O=C1N(CCCc2ccccc2)CCCC1(O)CN1CCC(CO)CC1 (stereo unspecified)
cytotoxicity at 10 µM: -10.5%

COCCN1CCCC2(CCN(c3nc(C)nc4ccsc34)C2)C1=O (stereo unspecified)
cytotoxicity at 10 µM: 10.7%

COCCn1c2c(ccc1=O)CC(NC(=O)c1cscn1)CC2 (stereo unspecified)
cytotoxicity at 10 µM: -97%

CCc1ncc2c(n1)CN(CC(=O)Nc1ccc(Cl)cn1)CC2
cytotoxicity at 10 µM: 1.47%

O=C(c1ccco1)N1CCCC2(CN(Cc3ccsc3)CCO2)C1 (stereo unspecified)
cytotoxicity at 10 µM: -2.37%

CCC(=O)N1C[C@@H](C(=O)NC)[C@H](c2ccnc(N3CCCC3)n2)C1
cytotoxicity at 10 µM: -1.21%

CS(=O)(=O)N1CCCCC12CCN(c1nncs1)CC2
cytotoxicity at 10 µM: 10.6%

CCOc1ccc(CCCC(=O)N2CCC(c3nnn[nH]3)CC2)cc1C
cytotoxicity at 10 µM: -3.57%

COc1ccc(CNCC(O)c2cccc(O)c2)cc1Br (stereo unspecified)
cytotoxicity at 10 µM: -3.86%

CC(C)Cc1noc(-c2ccc(NCc3noc(C(C)C)n3)nc2)n1
cytotoxicity at 10 µM: 0.178%

CC(C)C(O)CNC(=O)CCCc1ccccn1 (stereo unspecified)
cytotoxicity at 10 µM: 0.665%

CN1CCCN(C(=O)c2cccc(S(=O)(=O)NCC3(C)COC3)c2)CC1
cytotoxicity at 10 µM: -6.63%

CC(C(=O)NCc1ccnc(N2CCCCCC2)c1)n1cccn1 (stereo unspecified)
cytotoxicity at 10 µM: -15.8%
